Test results: ChEMBL document CHEMBL2040831, “Discovery of ((S)-5-(methoxymethyl)-7-(1-methyl-1H-indol-2-yl)-2-(trifluoromethyl)-4,7-dihydropyrazolo[1,5-a]pyrimidin-6-yl)((S)-2-(3-methylisoxazol-5-yl)pyrrolidin-1-yl)methanone as a potent and selective I(Kur) inhibitor” (J Med Chem, 2012)
Blank lines part the entries; values can stand above or below the compound they belong to. Activity calls are given as the source filed them. The calls are words filed in the database; no cut-off is given here.

Key:
[1] = Drug degradation assessed as GSH adduct formation by fluorescence detection assay; format: physicochemical
Outline: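 Test article at 100 μM incubated 30 min at 37 °C with 2 mg/mL human liver microsomes in 0.1 M potassium phosphate buffer containing 2 mM NADPH and 2 mM dansyl glutathione. Quenched with 2 volumes of 5 mM dithiothreitol in methanol, vortexed and centrifuged. Supernatant analysed by HPLC with fluorescence detection (Ex 340 nm, Em 525 nm) to quantify GSH adducts.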

[2] = target: T1, Potassium voltage-gated channel subfamily A member 5 (Homo sapiens, UniProt P22460); assay: Inhibition of human KV1.5 ion channel expressed in mouse L929 cells at 0.3 uM by whole cell patch clamp assay; format: cell-based
T1 sequence (P22460 whole entry): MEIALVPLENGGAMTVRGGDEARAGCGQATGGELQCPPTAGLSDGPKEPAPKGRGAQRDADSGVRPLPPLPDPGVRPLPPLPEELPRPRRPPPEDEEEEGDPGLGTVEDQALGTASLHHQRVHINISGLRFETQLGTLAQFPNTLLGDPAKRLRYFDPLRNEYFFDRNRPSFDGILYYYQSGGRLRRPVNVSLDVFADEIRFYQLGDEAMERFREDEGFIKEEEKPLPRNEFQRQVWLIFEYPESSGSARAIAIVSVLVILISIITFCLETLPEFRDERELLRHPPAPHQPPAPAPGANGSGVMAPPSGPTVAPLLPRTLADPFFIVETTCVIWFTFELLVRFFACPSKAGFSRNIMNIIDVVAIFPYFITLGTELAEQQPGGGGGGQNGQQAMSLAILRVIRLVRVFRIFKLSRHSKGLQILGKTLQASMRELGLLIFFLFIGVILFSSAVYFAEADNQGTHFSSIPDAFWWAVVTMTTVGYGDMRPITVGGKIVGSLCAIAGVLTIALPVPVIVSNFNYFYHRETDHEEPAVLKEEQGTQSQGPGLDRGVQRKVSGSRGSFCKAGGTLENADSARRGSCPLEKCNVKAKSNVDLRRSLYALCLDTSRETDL

[3] = target: T1, Potassium voltage-gated channel subfamily A member 5; assay: Inhibition of human KV1.5 ion channel expressed in mouse L929 cells by whole cell patch clamp assay; format: cell-based
[4] = target: hERG (KCNH2) (Homo sapiens, UniProt Q12809); assay: Inhibition of human ERG expressed in HEK293 cells at 10 uM by patch clamp assay; format: cell-based; details: HEK293 cells expressing human ERG
Chain of hERG (KCNH2) (Q12809 whole entry): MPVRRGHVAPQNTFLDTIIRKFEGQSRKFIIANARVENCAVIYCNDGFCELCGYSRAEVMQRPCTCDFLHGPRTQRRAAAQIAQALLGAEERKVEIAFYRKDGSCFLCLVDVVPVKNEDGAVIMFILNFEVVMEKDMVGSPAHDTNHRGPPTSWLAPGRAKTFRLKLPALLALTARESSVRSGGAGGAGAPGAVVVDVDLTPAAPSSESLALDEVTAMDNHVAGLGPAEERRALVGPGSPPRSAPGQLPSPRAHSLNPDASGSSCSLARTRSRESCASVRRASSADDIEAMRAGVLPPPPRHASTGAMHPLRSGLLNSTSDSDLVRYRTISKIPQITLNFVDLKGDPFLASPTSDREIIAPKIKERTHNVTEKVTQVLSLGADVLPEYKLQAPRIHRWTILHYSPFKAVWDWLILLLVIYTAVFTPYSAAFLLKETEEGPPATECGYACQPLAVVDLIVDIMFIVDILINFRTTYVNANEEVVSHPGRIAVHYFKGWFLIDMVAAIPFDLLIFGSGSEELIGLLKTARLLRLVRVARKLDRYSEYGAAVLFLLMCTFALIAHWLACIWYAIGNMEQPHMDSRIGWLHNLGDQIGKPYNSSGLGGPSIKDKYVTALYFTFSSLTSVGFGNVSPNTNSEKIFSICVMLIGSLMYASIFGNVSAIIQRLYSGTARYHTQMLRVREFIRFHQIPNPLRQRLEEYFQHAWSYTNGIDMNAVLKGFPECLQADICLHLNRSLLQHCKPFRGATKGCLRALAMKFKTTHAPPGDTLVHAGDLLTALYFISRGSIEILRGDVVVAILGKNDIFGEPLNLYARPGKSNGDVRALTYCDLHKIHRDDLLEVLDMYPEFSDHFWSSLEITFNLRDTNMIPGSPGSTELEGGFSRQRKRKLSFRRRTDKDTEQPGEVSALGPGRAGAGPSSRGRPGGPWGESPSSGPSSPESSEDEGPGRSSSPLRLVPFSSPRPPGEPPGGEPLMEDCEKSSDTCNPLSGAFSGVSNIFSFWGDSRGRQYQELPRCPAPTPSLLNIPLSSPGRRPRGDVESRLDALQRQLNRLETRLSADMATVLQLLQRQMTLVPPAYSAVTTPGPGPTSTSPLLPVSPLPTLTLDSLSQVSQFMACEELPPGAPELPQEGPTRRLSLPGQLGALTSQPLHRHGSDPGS

[5] = test system: Liver microsomes; assay: Metabolic stability in human liver microsomes; format: ADME, Microsome
[6] = test system: Liver microsomes; assay: Metabolic stability in rat liver microsomes; format: ADME, Microsome
[7] = Half life in dog at 5.6 umol/kg, iv and 5.2 umol/kg, po; format: ADME, organism-based, Canis lupus familiaris; details: in vivo
[8] = Volume of distribution at steady state in dog at 5.6 umol/kg, iv and 5.2 umol/kg, po; format: ADME, organism-based, Canis lupus familiaris; details: in vivo, read-out: Vdss
[9] = Volume of distribution at steady state in rat at 12 umol/kg, iv and 26 umol/kg, po; format: ADME, organism-based; details: in vivo, read-out: Vdss
[10] = Clearance in dog at 5.6 umol/kg, iv and 5.2 umol/kg, po; format: ADME, organism-based, Canis lupus familiaris; details: in vivo
[11] = test system: Plasma; assay: Plasma concentration in methoxamine-sensitised rabbit AERP model at 3 mg/kg, iv; format: ADME, organism-based, Oryctolagus cuniculus; design: dose 3 mg/kg, route intravenous; details: in vivo
[12] = Oral bioavailability in dog at 5.2 umol/kg; format: ADME, organism-based, Canis lupus familiaris; details: in vivo
[13] = test system: Oryctolagus cuniculus; assay: Antiatrial fibrillation activity in methoxamine-sensitised rabbit assessed as increase in atrial effective refractory period at 1 mg/kg, iv relative to control; format: functional, Cardiac atrium
[14] = test system: Plasma; assay: Plasma concentration in methoxamine-sensitised rabbit AERP model at 1 mg/kg, iv; format: ADME, organism-based, Oryctolagus cuniculus; design: dose 1 mg/kg, route intravenous; details: in vivo
[15] = Oral bioavailability in rat at 26 umol/kg; format: ADME, organism-based; details: in vivo
[16] = test system: Plasma; assay: Plasma concentration in methoxamine-sensitised rabbit AERP model at 0.3 mg/kg, iv; format: ADME, organism-based, Oryctolagus cuniculus; design: dose 0.3 mg/kg, route intravenous; details: in vivo
[17] = test system: Oryctolagus cuniculus; assay: Antiatrial fibrillation activity in methoxamine-sensitised rabbit assessed as increase in atrial effective refractory period at 0.3 to 10 mg/kg, iv relative to control; format: functional, organism-based; details: Cardiac atrium
[18] = test system: Plasma; assay: Plasma concentration in methoxamine-sensitised rabbit AERP model at 10 mg/kg, iv; format: ADME, organism-based, Oryctolagus cuniculus; design: dose 10 mg/kg, route intravenous; details: in vivo
[19] = Clearance in rat at 12 umol/kg, iv and 26 umol/kg, po; format: ADME, organism-based; details: in vivo
[20] = Half life in rat at 12 umol/kg, iv and 26 umol/kg, po; format: ADME, organism-based; details: in vivo
[21] = test system: Oryctolagus cuniculus; assay: Proarrythmic activity in methoxamine-sensitized rabbit assessed as increase in ventricular effective refractory period at 0.3 to 10 mg/kg, iv relative to control; format: organism-based, Cardiac ventricle; design: dose 0.3-10 mg/kg, route intravenous; details: in vivo
[22] = Inhibition of ICAL ion channel
[23] = Oral bioavailability in rat at 25.5 umol/kg; format: ADME, organism-based; details: in vivo
[24] = Inhibition of INa ion channel
[25] = Volume of distribution at steady state in rat at 12 umol/kg, iv and 25.5 umol/kg, po; format: ADME, organism-based; details: in vivo, read-out: Vdss
[26] = Volume of distribution at steady state in rabbit at 5.6 umol/kg, iv; format: ADME, organism-based, Oryctolagus cuniculus; details: in vivo, read-out: Vdss
[27] = target: Voltage-gated inwardly rectifying potassium channel KCNH2 (Homo sapiens, UniProt Q12809); assay: Inhibition of human ERG expressed in HEK293 cells by patch clamp assay; format: cell-based
Chain of Voltage-gated inwardly rectifying potassium channel KCNH2 (Q12809 whole entry): as above

[28] = Half life in rat at 12 umol/kg, iv and 25.5 umol/kg, po; format: ADME, organism-based; details: in vivo
[29] = Clearance in rat at 12 umol/kg, iv and 25.5 umol/kg, po; format: ADME, organism-based; details: in vivo
[30] = Inhibition of ICAL ion channel at 10 uM
[31] = target: T2, A-type voltage-gated potassium channel KCND3 (Homo sapiens, UniProt Q9UK17); assay: Inhibition of KV4.3 ion channel
T2 sequence (Q9UK17 whole entry): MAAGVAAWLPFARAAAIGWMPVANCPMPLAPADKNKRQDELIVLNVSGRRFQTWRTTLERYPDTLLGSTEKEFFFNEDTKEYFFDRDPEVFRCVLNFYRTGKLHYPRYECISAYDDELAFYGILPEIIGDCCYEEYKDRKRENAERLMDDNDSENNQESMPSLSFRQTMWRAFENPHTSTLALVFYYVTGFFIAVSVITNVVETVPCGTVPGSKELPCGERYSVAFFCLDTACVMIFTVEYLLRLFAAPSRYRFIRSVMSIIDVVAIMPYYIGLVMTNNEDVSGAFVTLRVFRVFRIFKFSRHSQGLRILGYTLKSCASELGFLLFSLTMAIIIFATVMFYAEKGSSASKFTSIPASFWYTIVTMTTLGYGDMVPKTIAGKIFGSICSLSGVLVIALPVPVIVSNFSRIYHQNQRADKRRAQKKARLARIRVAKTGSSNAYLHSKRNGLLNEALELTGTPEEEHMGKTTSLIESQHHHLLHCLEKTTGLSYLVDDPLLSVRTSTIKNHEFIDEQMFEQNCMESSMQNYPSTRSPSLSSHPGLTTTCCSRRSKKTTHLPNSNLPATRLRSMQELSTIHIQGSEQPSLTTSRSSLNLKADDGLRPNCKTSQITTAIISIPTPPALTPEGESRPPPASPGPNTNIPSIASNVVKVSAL

[32] = Inhibition of INa ion channel at 10 uM
[33] = Half life in rabbit at 5.6 umol/kg, iv; format: ADME, organism-based, Oryctolagus cuniculus; details: in vivo
[34] = Clearance in rabbit at 5.6 umol/kg, iv; format: ADME, organism-based, Oryctolagus cuniculus; details: in vivo

GSH adduct formation [1]: < 1%
inhibition [2]: 45%
SMILES: CC1=C(C(=O)N2CCC[C@H]2c2ccc(F)cc2)[C@@H](c2ccc(Cl)c(Cl)c2)n2ncc(C)c2N1

IC50 [3]: 419 nM
SMILES: CC1=C(C(=O)N2CCN(c3ccc(F)cc3)CC2)C(c2ccc(Cl)c(Cl)c2)n2nc(C(F)(F)F)cc2N1 (racemic)

IC50 [3]: 72 nM
SMILES: CC1=C(C(=O)N2CCC[C@H]2c2cc(C)no2)[C@@H](c2cc3ccccc3n2C)n2nc(C(F)(F)F)cc2N1
inhibition at 10 µM [4]: 19%

IC50 [3]: 281 nM
SMILES: CC1=C(C(=O)N2CCC[C@H]2c2cc(C)no2)[C@@H](c2nc3ccccc3s2)n2nc(C(F)(F)F)cc2N1

GSH adduct formation [1]: 33%
SMILES: CC1=C(C(=O)N2CCC[C@H]2c2ccc(F)cc2)[C@@H](c2ccc(Cl)c(Cl)c2)n2nccc2N1 [BMS-394136]
inhibition at 10 µM [4]: 30%

GSH adduct formation [1]: 4%
inhibition [2]: 24%
SMILES: CC1=C(C(=O)N2CCN(c3ccc(F)cc3)CC2)C(c2ccc(Cl)c(Cl)c2)n2ncc(Cl)c2N1 (racemic)

SMILES: CC1=C(C(=O)N2CCN(c3ccc(F)cc3)CC2)[C@@H](c2ccc(Cl)c(Cl)c2)n2nccc2N1
inhibition at 10 µM [4]: 42%

inhibition [2]: 36%
SMILES: CC1=C(C(=O)N2CCC[C@H]2c2cc(C)no2)[C@@H](c2nc3ccccc3n2C)n2nc(C(F)(F)F)cc2N1

GSH adduct formation [1]: < 1%
IC50 [3]: 124 nM
Stability [5]: Unstable
Stability [6]: Unstable
SMILES: CC1=C(C(=O)N2CCN(c3ccc(F)cc3)CC2)C(c2ccc(Cl)c(Cl)c2)n2nc(C)cc2N1 (racemic)
inhibition at 10 µM [4]: 60%

half-life [7]: 1.8 h
Vd [8]: 1.7 L/kg
Vd [9]: 3 L/kg
clearance [10]: 11 mL/min/kg
bioavailability [12]: 53%
GSH adduct formation [1]: < 1%
bioavailability [15]: 68%
IC50 [3]: 101 nM
clearance [19]: 27 mL/min/kg
Stability [5]: Stable
Stability [6]: Stable
half-life [20]: 1 h
SMILES: CC1=C(C(=O)N2CCC[C@H]2c2cc(C)no2)[C@@H](c2ccc(Cl)c(Cl)c2)n2nc(C(F)(F)F)cc2N1
inhibition at 10 µM [4]: 47%
concentration [11]: 6700 nM
Activity [13]: 20%
concentration [14]: 1700 nM
concentration [16]: 700 nM
Activity [17]: Active
concentration [18]: 17300 nM
Activity [21]: Non-toxic

IC50 [3]: 209 nM
SMILES: CC1=C(C(=O)N2CCN(c3ccc(F)cc3)CC2)C(c2ccc(Cl)c(Cl)c2)n2nc(Cl)cc2N1 (racemic)

IC50 [3]: 149 nM
SMILES: CC1=C(C(=O)N2CCN(c3ccccc3)CC2)C(c2ccc(Cl)c(Cl)c2)n2nc(C)cc2N1 (racemic)
inhibition at 10 µM [4]: 29%

half-life [7]: 1.8 h
Vd [8]: 3.7 L/kg
clearance [10]: 29 mL/min/kg
IC50 [22]: > 10000 nM
bioavailability [12]: 31%
bioavailability [23]: 61%
IC50 [24]: > 10000 nM
Vd [25]: 1.9 L/kg
IC50 [3]: 150 nM
Vd [26]: 5 L/kg
half-life [28]: 2.5 h
clearance [29]: 12 mL/min/kg
inhibition [30]: 37%
IC50 [31]: 5800 nM
inhibition [32]: 10%
half-life [33]: 2 h
clearance [34]: 47 mL/min/kg
SMILES: COCC1=C(C(=O)N2CCC[C@H]2c2cc(C)no2)[C@@H](c2cc3ccccc3n2C)n2nc(C(F)(F)F)cc2N1
inhibition at 10 µM [4]: 14%
concentration [11]: 2100 nM
concentration [14]: 700 nM
IC50 [27]: > 10000 nM
concentration [16]: 300 nM
concentration [18]: 13400 nM
Activity [21]: Non-toxic

IC50 [3]: 70 nM
SMILES: COCC1=C(C(=O)N2CCC[C@H]2c2cc(C)no2)[C@@H](c2ccc(Cl)c(Cl)c2)n2nccc2N1
inhibition at 10 µM [4]: 14%

GSH adduct formation [1]: 5%
IC50 [3]: 100 nM
Stability [5]: Unstable
Stability [6]: Unstable
SMILES: CC1=C(C(=O)N2CCC[C@H]2c2ccc(F)cc2)[C@@H](c2ccc(Cl)c(Cl)c2)n2nc(C)cc2N1
inhibition at 10 µM [4]: 10%

inhibition [2]: 37%
SMILES: CC1=C(C(=O)N2CCC[C@H]2c2ccc(F)cc2)[C@@H](c2ccc(Cl)c(Cl)c2)n2nc(C(F)(F)F)cc2N1

GSH adduct formation [1]: 21%
IC50 [3]: 83 nM
SMILES: CC1=C(C(=O)N2CCC[C@H]2c2cc(C)no2)[C@@H](c2ccc(Cl)c(Cl)c2)n2nccc2N1
inhibition at 10 µM [4]: 41%

GSH adduct formation [1]: < 1%
IC50 [3]: 165 nM
Stability [5]: Unstable
Stability [6]: Unstable
SMILES: CC1=C(C(=O)N2CCC[C@H]2c2cc(C)no2)[C@@H](c2ccc(Cl)c(Cl)c2)n2nc(C)cc2N1
inhibition at 10 µM [4]: 13%

IC50 [3]: 227 nM
SMILES: CC1=C(C(=O)N2CCC[C@H]2c2cc(C)no2)[C@@H](c2ccc(Cl)c(Cl)c2)n2nc(C3CC3)cc2N1
